# Assay outcomes deposited in PubChem BioAssay by Sanford-Burnham Center for Chemical Genomics.
# In the library only some 1.9% were active in any assay of this set; here they are far more common.
# SUMO1-SIM PPI – modulators of human SUMO1-mediated protein-protein interactions; P63165; SUMO1 binding to a labelled peptide, TR-FRET, 1 h; inhibition, % at 20 µM; actives 0.33% (n = 360,000); AID 602429; in the data active = inhibition above about 37%
# Target sequence (P63165 whole entry, looked up): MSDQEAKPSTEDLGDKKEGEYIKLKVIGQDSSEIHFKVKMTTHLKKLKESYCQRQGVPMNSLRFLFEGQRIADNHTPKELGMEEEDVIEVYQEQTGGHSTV
# Scp-1 inhibitor – Scp-1 (human) phosphatase inhibition; inhibition, % at 20 µM; Recombinant Scp1, phosphopeptide, malachite green phosphate absorbance; actives 0.88% (n = 340,000); Q9GZU7; AID 493091;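 active = inhibition above about 50% at 20 µM, limit read from the data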;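 note: plate controls were DMSO wells with enzyme for no effect and wells lacking enzyme for full effect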
# Target sequence (Q9GZU7 76-261 limits assumed): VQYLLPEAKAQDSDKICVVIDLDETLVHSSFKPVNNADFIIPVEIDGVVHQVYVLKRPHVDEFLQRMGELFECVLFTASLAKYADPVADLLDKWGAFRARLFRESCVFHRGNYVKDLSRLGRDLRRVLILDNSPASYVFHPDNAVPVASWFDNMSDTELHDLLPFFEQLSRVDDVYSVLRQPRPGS
#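 assay system = SCP-1 phosphatase catalytic domain, residues 76-261 | buffer or medium = 50 mM Tris acetate pH 5.5, 0.005% Tween-20, 10 mM MgCl2 | incubation = enzyme reaction 45 min at room temperature, colour 5 min, stabilisation 30 min | signal = Phosphate-binding colour reagent, absorbance read at 630 nm | measure = % inhibition at 20 µM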
# LMPTP block – blocks human LMPTP phosphatase; AID 651560; inhibition, % at 20 µM; actives 0.22% (n = 360,000); recombinant LMPTP-A, OMFP fluorogenic substrate, fluorescence intensity;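 active = compounds that cut the enzyme signal by at least half of the control window in the single-dose screen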;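 note: plate controls were DMSO wells with enzyme plus substrate for no effect and substrate without enzyme for full effect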
# Target sequence (P24666 whole entry, looked up): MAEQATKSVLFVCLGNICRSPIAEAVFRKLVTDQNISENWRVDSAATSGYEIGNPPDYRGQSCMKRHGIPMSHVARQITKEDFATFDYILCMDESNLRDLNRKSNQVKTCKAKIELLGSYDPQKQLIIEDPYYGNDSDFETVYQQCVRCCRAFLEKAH
#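 Test system: LMPTP-A, protein tyrosine phosphatase of low molecular weight; Input: 0.625 nM enzyme; Incubation: 50 min dark incubation at room temperature; Signal: endpoint fluorescence intensity from OMFP dephosphorylation; Read-out basis: % inhibition versus control wells.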
# DNMT1 inh – DNMT1 (human) enzyme inhibition | DNMT1 molecular beacon, Hinp1I cleavage, fluorescence | AID 588458 | P26358 | inhibition (reported as % activation of signal), % at 10 µM | actives 0.83% (n = 360,000); in the data active = inhibition above about 50%
# UBC9 SUMO inh – inhibitors of human SUMOylation (UBC9); inhibition, % at 35 µM; actives 0.36% (n = 290,000); HTRF SUMOylation assay, SAE1/SAE2 + UBC9, in vitro; in the data active = inhibition above about 50%, passing the limit was not always enough
# Target sequence (P63279 whole entry, looked up): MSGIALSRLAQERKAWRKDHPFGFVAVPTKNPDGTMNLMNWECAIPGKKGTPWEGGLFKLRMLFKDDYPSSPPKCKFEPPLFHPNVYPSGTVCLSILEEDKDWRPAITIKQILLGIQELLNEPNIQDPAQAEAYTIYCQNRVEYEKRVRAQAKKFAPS
# STEP inh – blocks human striatal-enriched tyrosine phosphatase | P54829 | recombinant STEP, OMFP fluorogenic substrate, fluorescence | inhibition, % at 20 µM | actives 0.25% (n = 360,000) | AID 588621;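 active = inhibition at 20 µM, scaled per plate between control wells, above about 37%, limit read from the data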;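 note: 0% = DMSO with enzyme and substrate and 100% = substrate only without enzyme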
#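 System: STEP phosphatase, cell-free reaction; Buffer or medium: Bis-Tris pH 6.0 buffer with DTT, detergent; Incubation: 20 min at room temperature, dark; Measured by: fluorescence, 480/540 nm.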
# DNMT1 interf DR – counter-screen for DNMT1 inhibitors: spectral interference, dose response; shares compounds with DNMT1 inh; molecular beacon fluorescence; IC50, µM; 200 tested, under 10 active; call rule not given here
# DNMT1 confirm – DNMT1 inhibition confirmation, single concentration | shares compounds with DNMT1 inh | DNMT1 molecular beacon HinP1I cleavage, fluorescence | inhibition, % at 10 µM | actives 8% (n = 2,300) | AID 602385;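 active = average inhibition of at least 30% in the single-concentration confirmation test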
# DNMT1 interf – shows spectral interference in the DNMT1 beacon assay. AID 602387. activation (fluorescence interference), % at 10 µM. DNMT1 molecular beacon spectral interference counterscreen, fluorescence 485/520. actives 1% (n = 2,300). shares compounds with DNMT1 inh;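 active = activation of at least 30% at 10 µM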;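 note: DNMT1 catalytic domain with a HinP1I cleavage step and a FAM/dabcyl DNA beacon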
# * marks the source's active call; other numbers are inactive results; · = no result given.
SMILES,SUMO1-SIM PPI,Scp-1 inhibitor,LMPTP block,DNMT1 inh,UBC9 SUMO inh,STEP inh,DNMT1 confirm,DNMT1 interf,others
Cc1c(Cl)cnc(NC(=O)COC(=O)c2ccc([N+](=O)[O-])s2)c1Cl,22,43,4,63*,15,4,2,-3,
CCCCCCOc1ccc(C(CC(N)=O)C(=O)O)cc1 (stereo not drawn),-2,-3,1,1,9,1,·,·,
CC[n+]1c(/C=C(\C)SC)sc2ccccc21,-3,0,2,3,1,3,·,·,
N#Cc1c(N)n(CCc2ccc(F)cc2)c2nc3ccccc3nc12,30,6,8,71*,48,-2,0,3,
Cc1ccc(/C=C2/NC(=O)N(Cc3ccccc3)C2=O)o1,-13,-5,0,-7,14,1,·,·,
Cc1ccc2cc3cc(C(=O)NCc4ccc5c(c4)OCO5)oc3nc2c1,-1,9,8,54*,15,2,0,-8,
O=C(NC(=S)Nc1cc(S(=O)(=O)N2CCOCC2)ccc1O)c1ccco1,6,-12,-1,-1,-9,2,·,·,
COc1ccc(CN2C(=O)C(CC(=O)NC3CCCCC3)CC(C(=O)N(C(C)C)C(C)C)=C2C)cc1 (stereo not drawn),-1,·,0,-1,·,0,·,·,
CC(/C=C1\SC(=S)N(c2ccc(C(=O)O)cc2)C1=O)=C\c1ccccc1,57*,18,17,110*,25,2,6,0,
CCCNC(=O)C1(S(=O)(=O)c2ccccc2)CC=CC1,-3,-6,-2,92*,-9,-3,2,2,
Cc1ccc(C2(C(F)(F)F)NC(=O)N3CCN=C3S2)cc1 (stereo not drawn),35,-7,-5,95*,-21,3,4,5,
CCC1CCCCN1C(=O)CSc1nc2ncccc2[nH]1 (stereo not drawn),-1,-9,-1,2,·,11,·,·,
COc1ccc(C(=O)Nc2ccc(N3CCCC3)cc2)cc1,5,-9,40,86*,4,5,4,1,
CCCc1c(C(=O)N/N=C/C=C/c2ccccc2)nnn1-c1nonc1N,15,·,1,51*,·,5,2,6,
COc1cc(/C=C/C(=O)N(Cc2ccccc2)c2ccccn2)cc(OC)c1OC,1,-5,0,53*,15,-3,-1,9,
Cc1cc(CNC(=O)COC(=O)Cn2[nH]c(=O)c3ccccc3c2=O)cc(C)c1O,1,5,-1,-1,·,1,·,·,
Cc1cc(=O)[nH]c2nc3ccccc3n12,-15,·,-1,5,·,-2,·,·,
CCn1c(=N)c(S(=O)(=O)c2ccc(Cl)cc2)cc2c(=O)n3ccccc3nc21,·,·,·,·,22,·,·,·,
CCOC(=O)c1sc2nc(C)nc(N3CCN(S(=O)(=O)c4ccccc4)CC3)c2c1C,-17,11,2,-4,·,9,·,·,
Cc1ccc(S(=O)(=O)n2c(N)nc3cc(C)c(C)cc32)cc1,2,·,2,-5,·,2,·,·,
COC1=CC(=NCl)C=CC1=NCl,16,·,36,43,·,7,·,·,
O=C(Nc1ccc(N2CCCC2)cc1)c1ccccc1[N+](=O)[O-],7,-9,42,70*,-19,2,1,5,
O=C(NC(=S)Nc1cc(S(=O)(=O)N2CCOCC2)ccc1N1CCOCC1)c1ccco1,-1,-2,0,60*,6,-1,3,3,
Cc1sc2ncnc(NC(C)C(=O)O)c2c1C (stereo not drawn),1,1,0,55*,8,-2,1,-3,
C[C@@H]1CN([C@@H](C)CO)C(=O)CCCn2nncc2CO[C@H]1CN(C)C(=O)Nc1cccc(Oc2ccccn2)c1,2,·,-2,6,·,0,·,·,
SMILES,SUMO1-SIM PPI,Scp-1 inhibitor,LMPTP block,DNMT1 inh,UBC9 SUMO inh,STEP inh,DNMT1 confirm,DNMT1 interf,others
CCOc1ccc(-c2nnc(SCC(=O)Nc3ccc4c(c3)c3ccccc3n4CC)n2N)cc1,7,12,2,59*,48,-2,1,2,
CCOCCCNC(=O)c1ccccc1SCC,4,3,0,52*,12,2,3,7,
CCc1ccc(N2CC(C(=O)Nc3ccccc3N3CCCC3)CC2=O)cc1 (stereo not drawn),-2,·,0,3,·,1,·,·,
CCOc1ccc(/C=C/C(=O)c2cc(Br)ccc(=O)c2O)cc1,0,-4,12,68*,22,5,10,4,
O=C(Nc1cccc(F)c1)C1CCCN1S(=O)(=O)c1cccc2cccnc12 (stereo not drawn),-1,-9,-1,1,7,3,·,·,
Cc1ccc(C)c(OCC(=O)N/N=C/c2c(C)nn(-c3ccccc3)c2Cl)c1C,1,-10,-2,53*,-3,4,0,0,
CCOCCn1c(=O)c2c(nc3n2CC(C)CN3Cc2ccccc2)n(C)c1=O (stereo not drawn),7,-6,0,1,2,2,·,·,
Cc1ccc(Cn2c(=N)c(C(=O)NCC3CCCO3)cc3c(=O)n4ccccc4nc32)cc1 (stereo not drawn),-36,6,1,1,17,1,·,·,
Cc1ccc(Cn2c(=N)c(C(=O)NCc3ccco3)cc3c(=O)n4ccccc4nc32)cc1,-5,33,59*,82*,31,5,3,-5,
COc1ccc(N(C(=O)c2cnccn2)C(C(=O)NCc2ccccc2)c2ccc(O)cc2)cc1 (stereo not drawn),3,-5,3,-4,17,-2,·,·,
Cc1cc(=O)oc2cc(Oc3ccc([N+](=O)[O-])cc3[N+](=O)[O-])ccc12,-26,-14,-1,23,5,-1,·,·,
O=C(Nc1ccc(N2CCCC2)cc1)c1cc(Br)ccc1Cl,-27,-5,39,50*,-7,-1,1,2,
Cn1cnc(C(=O)NCc2ccccc2)c1C(=O)NCc1ccccc1,7,4,-1,4,·,0,·,·,
CCNC(=O)c1c(NC(=O)c2cc(-c3cc(C)ccc3O)n[nH]2)sc2c1CCCC2,-2,-1,2,76*,9,4,6,1,
CN1CCS/C1=C\C=C1/SC(=S)N(CC(=O)O)C1=O,-245,9,27,63*,-3,3,57*,60*,
O=C(Nc1cccc2nsnc12)c1ccc2c(c1)OCO2,-20,-4,1,-3,4,-2,·,·,
